Source: PubChem BioAssay
Myeloid diff 2 – compounds promoting myeloid differentiation | ER-HoxA9 myeloid progenitors, lysozyme-GFP differentiation, flow cytometry | calls only at 10 µM | actives 1% (n = 360,000) | AID 624256;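 active = normalized GFP-positive differentiation at or above the plate's own cutoff, the solvent-only control mean plus 3 SD; inconclusive = no clear call, values can overlap the other calls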;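 also: cells exposed to compound for four days before flow analysis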
CSN deneddyl inh – inhibitors of human CSN-mediated cullin deneddylation | Q92905 | Purified CSN, SCF-Nedd8-OG deneddylation, fluorescence polarization | inhibition, % at 12.5 µM | actives 0.38% (n = 360,000) | AID 651999;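 active = pattern-corrected inhibition above about 35%, with an unprinted fluorescence ratio check between 0.5 and 1.5, limit read from the data, passing the limit was not always enough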;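 also: 0% = enzyme with substrate and 100% = substrate without enzyme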
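Test system: purified human Csn5 enzyme expressed in HEK293T cells. Amount: 0.24 nM enzyme. Reagent: SCFSkp2-Nedd8OG substrate at 10 nM final. Schedule: 90 min incubation of compound, enzyme and substrate at room temperature. Detection: fluorescence polarization. Read-out: % inhibition of substrate cleavage by Csn5.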
HNF4A DNA FP – change in binding of human HNF4 alpha to DNA; P41235; HNF4a-FITC DNA binding, fluorescence polarization, 1 h; activity change, % at 10 µM; actives 0.3% (n = 360,000); AID 1224865; in the data active = activity change above about 30%, passing the limit was not always enough
Target sequence (P41235 whole entry, looked up): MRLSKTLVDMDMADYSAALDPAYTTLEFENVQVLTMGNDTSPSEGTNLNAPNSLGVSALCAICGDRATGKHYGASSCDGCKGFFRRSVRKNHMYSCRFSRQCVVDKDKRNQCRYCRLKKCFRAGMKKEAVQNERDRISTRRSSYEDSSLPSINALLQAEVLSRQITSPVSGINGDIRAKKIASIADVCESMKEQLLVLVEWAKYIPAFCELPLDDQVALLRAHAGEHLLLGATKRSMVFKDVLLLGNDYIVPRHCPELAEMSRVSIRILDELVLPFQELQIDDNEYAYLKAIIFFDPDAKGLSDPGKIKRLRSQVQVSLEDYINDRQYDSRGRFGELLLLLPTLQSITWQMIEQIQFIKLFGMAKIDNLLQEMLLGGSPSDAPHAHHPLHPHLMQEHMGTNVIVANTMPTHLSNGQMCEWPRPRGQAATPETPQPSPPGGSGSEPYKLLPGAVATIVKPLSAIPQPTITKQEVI
Rpn11 inh – blocks the human proteasome subunit Rpn11. O00487. human 26S proteasome, Ub4-pepOG fluorescence polarization; 20S core pre-blocked with epoxomicin. inhibition, % at 20 µM. actives 0.59% (n = 360,000). AID 588493;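 active = inhibition at 20 µM, scaled to each plate's controls, above about 33%, limit read from the data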
TPT1 inhibitor – blocks Candida albicans tRNA 2'-phosphotransferase; AID 1962; recombinant caTPT1, FP RNA substrate dephosphorylation; actives 0.81% (n = 300,000); inhibition, % at 5 µM;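 active = inhibition above the mean of all tested compounds plus 3 SD, set per screening campaign, cut at about 24% in these data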;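 also: plate controls were DMSO alone for no effect and ferristatin control at 100 nM for full effect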
caTPT1 confirm – confirmation of Candida albicans TPT1 inhibitors | shares compounds with TPT1 inhibitor | recombinant caTPT1, fluorescence polarization, RNase T1 coupled | inhibition, % at 5 µM | actives 74% (n = 2,400);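 active = inhibition above the primary screen limit, the mean inhibition of all tested compounds plus 3 SD, cut at about 25% in these data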
RNase T1 inh – counter-screen for TPT1 inhibitors: inhibitors of Aspergillus oryzae RNase T1 | shares compounds with TPT1 inhibitor | RNase T1 cleavage, fluorescence polarization, 1536-well | inhibition, % at 5 µM | actives 83% (n = 2,400) | AID 2153;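 active = inhibition above the solvent-only control well mean plus 3 SD, limit set per screening run, cut at about 23% in these data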;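 also: plate controls were DMSO wells with enzyme for no effect and wells without RNase T1 for full effect; inhibitors block cleavage so intact labeled substrate keeps polarization high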
Target sequence (P00651 whole entry, looked up): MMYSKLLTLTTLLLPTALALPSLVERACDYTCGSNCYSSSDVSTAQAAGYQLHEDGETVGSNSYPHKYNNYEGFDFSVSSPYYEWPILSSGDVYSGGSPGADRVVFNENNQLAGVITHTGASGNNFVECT
Numbers without * were called inactive; i = inactive; u = inconclusive; x = no result given; + = active, no number. Shown are actives, neighbours in structure and some others; about 2.3% of the full set was active somewhere.

SMILES	Myeloid diff 2	CSN deneddyl inh	HNF4A DNA FP	Rpn11 inh	TPT1 inhibitor	caTPT1 confirm	RNase T1 inh
C/C(=N/NC(=O)c1ccncc1)c1cc2ccc(O)cc2oc1=O	i	-79	-89	-12	60*	-11	9
NNc1nc(-c2ccccc2Cl)nc2ccccc12	i	5	1	11	31*	20	33*
Cc1[nH]c2ccccc2c1C(=O)C(=O)NCc1nnnn1-c1ccc(F)c(F)c1	i	-5	-6	-1	x	x	x
CC[C@H](C)NC(=O)c1ccc(Cn2c(=S)[nH]c3c([nH]c4ccc(OC)cc43)c2=O)cc1	i	2	-2	-8	-2	x	x
COc1cc(OC)cc(C(C(=O)NCc2ccccc2)N(Cc2ccco2)C(=O)c2ccno2)c1 (stereo unspecified)	i	17	11	30	42*	16	25*
CC(C)=N/N=C(/c1ccc([N+](=O)[O-])cc1)C12CN3CN(CN(C3)C1)C2	i	-1	10	16	-2	x	x
Cc1nn(-c2ccccc2)c(C)c1NC(=O)COC(=O)CCc1ccccc1	i	1	3	-10	-1	x	x
CC(C)Cc1ccc(C(C)C(=O)Nc2ncccn2)cc1 (stereo unspecified)	i	4	-2	1	-7	x	x
COc1cc(C(=O)N2CCN(S(=O)(=O)c3ccc(C)cc3)CC2)ccc1OCC(=O)N1CCOCC1	i	-4	2	-6	x	x	x
CCn1c(C)cc(/C=C2/SC(=S)NC2=O)c1C	i	-10	6	15	98*	105*	119*
COc1ccc(/C=c2\s/c(=C/C(=O)c3ccc(C)cc3)[nH]c2=O)cc1OC	i	32	67*	x	103*	117*	115*
Cc1cc(NS(=O)(=O)c2ccc(NC(=O)CCCOc3ccccc3C)cc2)no1	i	2	-3	2	0	x	x
CC(C)Nc1nc(-c2ccccc2F)c2sc(-c3ccccc3)cc2n1	i	-1	6	11	x	x	x
CCOC(=O)/C(C#N)=C\C=C1C=CN(C)C=C1	+	123	164	x	158*	173*	167*
Cc1cccc(NC(=O)Cc2coc3ccc4ccccc4c23)n1	i	5	3	19	-2	x	x
Cc1ccc(NC(=O)COC(=O)c2ccc(CN3CCCC3=O)cc2)c(Cl)c1	i	-4	3	9	x	x	x
CC1(C(=O)Nc2ccc(Cl)c(Cl)c2)CCN1C(=O)C1CCCCC1 (stereo unspecified)	i	1	3	-19	x	x	x
COc1ccc(C(=O)c2sc3nc(C)cc(-c4cccs4)c3c2N)cc1OC	i	20	36	x	73*	73*	78*
Cc1ccc2[nH]c(=O)c3cc(C(=O)NCCC(C)C)sc3c2c1	i	-3	-1	4	x	x	x
CCOC(=O)c1[nH]c(C)c(C(=O)Nc2ccc(C)c(Cl)c2)c1C	i	0	4	2	28*	6	7
CCOC(=O)c1c(NC(=S)Nc2cccc(C)c2)sc2c1CC(C)(C)SC2	i	-2	4	x	31*	26*	32*
Cc1ccc(S(=O)(=O)N2CCCCC2)cc1NC(=O)CSc1ncnc2ccccc12	i	3	0	-4	-1	x	x
CN1CCc2c(sc(NC(=O)c3ccc(S(=O)(=O)N4CCc5ccccc54)cc3)c2C(N)=O)C1	x	x	x	x	34*	51*	63*
O=C(O)c1cccc(Cn2c(Cl)c(/C=N/Nc3ccccc3)sc2=O)c1	i	11	12	35	48*	65*	79*
CCCC(=O)Nc1cc(C(=O)O)ccc1S(=O)(=O)c1ccc(Cl)cc1	i	-9	-4	-6	-3	x	x
SMILES	Myeloid diff 2	CSN deneddyl inh	HNF4A DNA FP	Rpn11 inh	TPT1 inhibitor	caTPT1 confirm	RNase T1 inh
CCOC(=O)c1c(NC(=S)Nc2ccccc2)sc2c1CCN(CC)C2	i	31	44*	x	99*	86*	95*
COCc1[nH]nc2c1C(c1c(F)cccc1Cl)C(C#N)=C(N)O2 (stereo unspecified)	i	-8	-2	-4	3	x	x
CN1/C(=C\C=C2/SC(=S)N(CC(=O)O)C2=O)C(C)(C)c2ccccc21	i	-74	-98	x	79*	74*	78*
COc1ccc(C2=C/C(=C\c3cccc(OC(C)=O)c3)C(=O)O2)cc1	i	3	5	6	36*	55*	68*
O=C(/C=C/c1ccco1)N1CCC(Cc2ccccc2)CC1	i	19	-11	23	131*	2	2
Cc1ccc(N=Cc2c(O)c3ccccc3n(C)c2=O)cc1	i	-3	-3	-5	x	x	x
Oc1cccc(Nc2c3ccccc3nc3ccccc23)c1	x	-5	-3	-17	54*	4	11
Cc1ccsc1C1CC(=O)OC2=C1C(=O)CC(C)(C)C2 (stereo unspecified)	x	x	x	x	109*	6	11
Cc1cc(C)n(CCC(=O)N2CCc3ccccc32)n1	i	3	-4	5	-5	x	x
CN1CCc2c(sc3c2C(=O)NC(c2ccc(-c4ccc(Cl)cc4)o2)N3)C1 (stereo unspecified)	+	12	31	x	91*	86*	96*
Cc1ccc(/C(=N\S(=O)(=O)c2ccc(Br)cc2)Nc2ccccc2C)cc1	i	3	1	5	-4	x	x
COC(=O)[C@@]12C[C@@H](CC(=O)NCCC(C)C)C(=O)N(CCc3ccc(OC)c(OC)c3)C1=CCC(C)(C)C2	i	-3	-2	x	x	x	x
COc1ccc(NC(=O)NCCCCc2ccccc2)c(OC)c1	i	2	-3	-5	4	x	x
CC(C)(C)NC(=O)NC(=O)CSc1n[nH]c(-c2ccccc2Br)n1	i	-9	-2	0	-2	x	x
CCN1C(=O)/C(=C/C=C2/SCCN2C)SC1=S	i	103	197	x	+	168*	157*
CCn1c(O)c(C=Nc2ccccc2)sc1=S	x	x	x	x	25*	22	28*
Cc1cc(NC(=O)COC(=O)C2CC(=O)N(c3ccccc3Cl)C2)no1 (stereo unspecified)	i	2	-1	2	0	x	x
COc1ccc(-c2cnc3c(c2)C(=O)N([C@H](C)CO)C[C@@H](C)[C@@H](CN(C)C(=O)NC2CCCC2)O3)cc1	i	-3	2	-7	x	x	x
COc1ccccc1NC(=O)c1sc2nc(-c3ccco3)ccc2c1N	i	17	21	42*	28*	19	27*
O=C1/C(=C/c2cccnc2)Sc2ccccc21	i	2	1	2	1	x	x
CCCN1CCc2c(sc(NC(=O)c3ccc(S(=O)(=O)N(C)c4ccccc4)cc3)c2C(N)=O)C1	+	9	34*	38	107*	113*	115*
Cc1nn(-c2ccccc2)c(N2CCCC2)c1/C=C1\N=C(c2ccc(OC(C)C)cc2)OC1=O	i	0	1	x	43*	73*	81*
